Most compounds without a hit are left out; they make up all but 2.9% or so of the library.
MEKK2 mut-MEK5: MEK5 binding signal on mutant MEKK2 PB1, primary screen, biochemical, multiplex bead flow cytometry, Alexa488-MEK5. Alexa488-MEK5 binding to MEKK2 mutant. actives 0.35% (n = 290,000). percent response, % at 10 µM. AID 1530, 2009; in the data active means percent response above about 24%, passing the limit was not always enough
ATG4B inh: ATG4B protease inhibitors, primary screen, biochemical, fluorescence, uHTS; inhibition, % at 8.33 µM; AID 504462, 2011; actives 0.51% (n = 340,000); Cysteine protease ATG4B (Homo sapiens), Q9Y4P1; ATG4B cleavage of LC3-PLA2, NBD-HPC fluorescence, 1 h; in the data active means inhibition above about 40%
Dynein cargo inh: inhibitors of GR-EGFP nuclear translocation, primary screen, dynein cargo transport inhibitor project, imaging, high-content, 3617.4 mouse cells; test concentration mostly 20 µM; stimulated with dexamethasone, 1 µM; hits give low values; z-score, hits read low; actives 0.47% (n = 220,000); AID 1381, 2008;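 active means plate z-score of nuclear minus cytoplasmic receptor signal below a set negative limit, without overly bright fluorescence or cell loss, cut at about -3.5 in these data, passing the limit was not always enough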;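 further: z-score of nuclear minus cytoplasmic ring GR-EGFP intensity difference per well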
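medium = tetracycline-free induction medium containing charcoal-stripped FBS | also added = 1.0 µM final dexamethasone stimulus | schedule = 48 h induction, 1 h compound, 30 min dex at 37 °C | technique = fixed, Hoechst-stained cells imaged at 10x for EGFP | measure = GR-EGFP nuclear translocation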
MEKK3 PB1 HTS: modulators of MEKK3-MEK5 PB1 binding, primary screen, biochemical, wildtype MEKK3, multiplex bead flow cytometry, Alexa488-MEK5 | Mitogen-activated protein kinase kinase kinase 3 (Homo sapiens), Q99759 | bead-based flow cytometry, Alexa488-MEK5 binding to MEKK3; actives lie on both sides; 0 = blocked by unlabeled MEK5, 100 = vehicle | binding response (% of control), % at 10 µM | actives 1.4% (n = 290,000) | AID 1529, 2009;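 active means binding response more than 3 SD above or below the average of its plate-row segment, actives on both sides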;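 further: Alexa488 bead fluorescence after subtracting the streptavidin-only scavenger bead signal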
Target sequence (Q99759 whole entry, looked up): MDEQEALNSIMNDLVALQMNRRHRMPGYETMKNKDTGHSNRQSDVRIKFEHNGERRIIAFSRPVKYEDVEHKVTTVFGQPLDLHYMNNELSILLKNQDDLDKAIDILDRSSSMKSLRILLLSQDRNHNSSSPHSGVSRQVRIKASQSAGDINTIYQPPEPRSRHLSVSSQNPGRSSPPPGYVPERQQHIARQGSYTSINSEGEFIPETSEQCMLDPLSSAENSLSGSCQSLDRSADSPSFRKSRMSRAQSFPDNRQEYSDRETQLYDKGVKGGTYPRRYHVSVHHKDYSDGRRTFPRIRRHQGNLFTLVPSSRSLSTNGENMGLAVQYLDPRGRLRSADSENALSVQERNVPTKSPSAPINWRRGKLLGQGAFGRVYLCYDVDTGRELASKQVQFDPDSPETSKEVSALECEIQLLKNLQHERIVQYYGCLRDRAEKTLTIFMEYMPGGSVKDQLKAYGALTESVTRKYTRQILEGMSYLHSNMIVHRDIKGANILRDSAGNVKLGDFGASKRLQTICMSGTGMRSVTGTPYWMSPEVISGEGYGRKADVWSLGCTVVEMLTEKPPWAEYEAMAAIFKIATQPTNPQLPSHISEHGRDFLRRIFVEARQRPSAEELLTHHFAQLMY
MEKK2wt PB1 HTS: modulators of MEK5 binding to wildtype MEKK2, primary screen, biochemical, multiplex bead flow cytometry, Alexa488-MEK5 | Alexa488-MEK5 binding to MEKK2 WT; actives lie on both sides | binding response (% of control), % at 10 µM | actives 1.1% (n = 290,000) | AID 1531, 2009; in the data active means binding response below about 67% or above about 130%
Beta2AR agonist: beta2AR agonists driving receptor internalization, primary screen, cell-based, FAP fluorogen, flow cytometry. Beta-2 adrenergic receptor (Homo sapiens), P07550. Am2.2-beta2AR cells. response, % (test concentration not listed). actives 0.43% (n = 340,000);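 active means response above a set limit, near 3 SD of response in nonfluorescent compounds, cut at about 42% in these data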
MEKK2wt confirm: modulators of MEK5 binding to wildtype MEKK2, confirmation, biochemical, single concentration, multiplex bead flow cytometry; actives 2.4% (n = 5,900); binding response (% of control), % at 10 µM; Alexa488-MEK5 binding to MEKK2 WT; actives lie on both sides; shares compounds with MEKK3 PB1 HTS; in the data active means binding response below about 16% or above about 210%; inactive means in between
MEKK2mut confirm: mutant MEKK2 PB1-MEK5 binding signal retest – biochemical, single concentration, multiplex bead flow cytometry, confirmation; shares compounds with MEKK3 PB1 HTS; Alexa488-MEK5 binding to MEKK2 mutant; percent response, % at 10 µM; actives 2% (n = 5,900); in the data active means percent response mostly above about 71%, no sharp cut-off; inactive means mostly below about 38%;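 further: higher means compound restores mutant binding toward wildtype level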
MEKK3-MEK5 inh: MEKK3 wild-type PB1 binding to MEK5, inhibitors, confirmation, biochemical, bead multiplex flow cytometry, single concentration, wildtype; shares compounds with MEKK3 PB1 HTS; Alexa488-MEK5 binding to MEKK3; hits give low values; binding response (% of control), % at 10 µM; actives 1.8% (n = 5,900);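 active means binding response below 72% of control, or above a set upper limit, though filed actives all read lower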
Of the large screens only hits and unclear results are named; the others gave an inactive call (follow-up assays come after a bar, where shown); [ ] = dose if it differs, or a comment.

CCOC(=O)Cc1csc(NC(=S)NC(=O)c2cccc([N+](=O)[O-])c2)n1	MEKK3 PB1 HTS 139 | MEKK2wt confirm inactive | MEKK2mut confirm inactive | MEKK3-MEK5 inh inactive
C=CCC(C)(NCc1ccccc1)c1ccco1 (stereo not drawn)	MEKK3 PB1 HTS 2.0[inhibitor], MEKK2wt PB1 HTS 2.0[inhibitor] | MEKK2wt confirm inactive | MEKK2mut confirm inactive | MEKK3-MEK5 inh inactive
OCCC1CN(Cc2ccc3c(c2)CCO3)CCN1Cc1ccc(F)cc1 (stereo not drawn)	none
Brc1ccc(OCCOc2cccc3cccnc23)cc1	none
CCOC(=O)c1ccc(NC(=O)C2(c3ccc(Cl)cc3)CCCC2)cc1	none
COc1cccc2c(=O)c(C/C=C(/C)Cl)c(C)[nH]c12	MEKK3 PB1 HTS 79[inhibitor] | MEKK2wt confirm inactive | MEKK2mut confirm inactive | MEKK3-MEK5 inh inactive
CCc1nn(C(CC)C(=O)NCC(C)c2ccccc2)c(=O)c2cc3occc3n12 (stereo not drawn)	none (no result: Dynein cargo inh)
COc1cc(O)c(C(CCN2CCN(c3ccccc3)CC2)c2ccc(N(C)C)cc2)c(OC)c1 (stereo not drawn)	MEKK2wt PB1 HTS 151.0 | MEKK2wt confirm inactive | MEKK2mut confirm inactive | MEKK3-MEK5 inh inactive
CCC1=Nc2cc(C(=O)NCCCOC(C)C)ccc2Sc2ccccc21	MEKK3 PB1 HTS 128 | MEKK2wt confirm inactive | MEKK2mut confirm inactive | MEKK3-MEK5 inh inactive
Cn1cnc2ncnc(Oc3ccc(Br)cc3)c21	none (no result: MEKK2 mut-MEK5, Dynein cargo inh, MEKK3 PB1 HTS, MEKK2wt PB1 HTS)
COc1ccc(C2CC2C(C)=O)cc1 (stereo not drawn)	MEKK3 PB1 HTS 134 | MEKK2wt confirm inactive | MEKK2mut confirm inactive | MEKK3-MEK5 inh inactive
Cc1cc(N2CCC(C)CC2)c(F)cc1[N+](=O)[O-]	none
COc1cc(NC(=O)CN(C)Cc2cccc(F)c2)c(C)cc1[N+](=O)[O-]	MEKK3 PB1 HTS 128 | MEKK2wt confirm inactive | MEKK2mut confirm inactive | MEKK3-MEK5 inh inactive
COCCC(=O)N1CCC(Oc2ccc(C(=O)NC3CCOC(C)(C)C3)cc2)CC1 (stereo not drawn)	none (no result: Dynein cargo inh)
Cc1cc(OCc2cc(C(=O)N(C)CCCN3CCOCC3)no2)cc(C)c1Cl	none (no result: Dynein cargo inh)
Cc1ccc(S(=O)(=O)N(C)CC(=O)NCc2ccncc2)cc1	none
O=C(CN1CCOCC1)Nc1ccccc1Sc1ccc(Cl)cc1	MEKK3 PB1 HTS 129 | MEKK2wt confirm inactive | MEKK2mut confirm inactive | MEKK3-MEK5 inh inactive
CCN(c1ccccc1)S(=O)(=O)c1cc(C(=O)Nc2ccccc2Cl)ccc1F	MEKK3 PB1 HTS 66.0[inhibitor] | MEKK2wt confirm inactive | MEKK2mut confirm inactive | MEKK3-MEK5 inh inactive

Source: PubChem (several laboratories)
